Assay outcomes deposited in PubChem BioAssay by several laboratories.
Dynein transport: blocks dynein driven cargo transport along microtubules. 3617.4 mouse cells, GR-EGFP nuclear translocation imaging; test concentration mostly 20 µM; stimulated with dexamethasone, 1 µM; hits give low values. z-score, hits read low. 220,000 tested, 0.47% active. AID 1381;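 active means plate z-score of nuclear minus cytoplasmic receptor signal below a set negative limit, without overly bright fluorescence or cell loss, cut at about -3.5 in these data, passing the limit was not always enough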;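 further: z-score of nuclear minus cytoplasmic ring GR-EGFP intensity difference per well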
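Buffer or medium: Induction medium lacking tetracycline, stripped serum | Also added: Dexamethasone agonist, 1.0 µM final, for 30 min | Timing: 48 h induction, 1 h compound, 30 min dex at 37 °C | Detection: Formaldehyde fixation, Hoechst nuclear stain, 10x automated fluorescence imaging | Measure: Nuclear versus cytoplasmic GR-EGFP signal, averaged per well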
MEKK3 PB1 HTS: MEKK3-MEK5 PB1 interaction, increase or decrease; Q99759; bead-based flow cytometry, Alexa488-MEK5 binding to MEKK3; actives lie on both sides; 0 = blocked by unlabeled MEK5, 100 = vehicle; binding response (% of control), % at 10 µM; 290,000 tested, 1.4% active; AID 1529;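 active means binding response more than 3 SD above or below the average of its plate-row segment, actives on both sides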;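 further: Alexa488 bead fluorescence after subtracting the streptavidin-only scavenger bead signal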
ATG4B inh: ATG4B (human) cysteine protease inhibition; Q9Y4P1; ATG4B cleavage of LC3-PLA2, NBD-HPC fluorescence, 1 h; inhibition, % at 8.33 µM; 340,000 tested, 0.51% active; AID 504462; in the data active means inhibition above about 40%
MEKK2 mut-MEK5: signal of MEK5 binding to mutant human MEKK2 PB1 domain. bead flow cytometry, Alexa488-MEK5 binding to MEKK2 mutant. percent response, % at 10 µM. 290,000 tested, 0.35% active. AID 1530; in the data active means percent response above about 24%, passing the limit was not always enough
Beta2AR agonist: activates human beta-2 adrenergic receptor causing internalization | P07550 | Am2.2-beta2AR cells, FAP receptor internalization, flow cytometry | response, % (no concentration beside the values) | 340,000 tested, 0.43% active;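 active means response above a set limit, near 3 SD of response in nonfluorescent compounds, cut at about 42% in these data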
Target sequence (P07550 whole entry, looked up): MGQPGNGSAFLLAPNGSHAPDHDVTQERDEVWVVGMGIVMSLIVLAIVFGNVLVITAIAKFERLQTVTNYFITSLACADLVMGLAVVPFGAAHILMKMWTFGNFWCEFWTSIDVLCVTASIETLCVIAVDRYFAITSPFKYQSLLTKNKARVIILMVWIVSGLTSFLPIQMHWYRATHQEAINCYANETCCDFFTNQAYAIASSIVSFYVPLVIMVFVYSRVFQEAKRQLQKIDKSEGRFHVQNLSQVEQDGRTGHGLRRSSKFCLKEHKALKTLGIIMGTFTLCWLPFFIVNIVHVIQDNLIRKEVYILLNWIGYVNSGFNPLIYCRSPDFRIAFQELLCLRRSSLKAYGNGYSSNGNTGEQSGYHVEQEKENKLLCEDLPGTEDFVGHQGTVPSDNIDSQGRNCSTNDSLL
MEKK2wt PB1 HTS: raises or lowers MEK5 binding to wildtype human MEKK2 PB1 domain; bead flow cytometry, Alexa488-MEK5 binding to MEKK2 WT; actives lie on both sides; 290,000 tested, 1.1% active; AID 1531; binding response (% of control), % at 10 µM; Q9Y2U5; in the data active means binding response below about 67% or above about 130%
MEKK2wt confirm: raises or lowers MEK5 binding to wildtype human MEKK2, retest | shares compounds with MEKK3 PB1 HTS | bead flow cytometry, Alexa488-MEK5 binding to MEKK2 WT; actives lie on both sides | binding response (% of control), % at 10 µM | 5,900 tested, 2.4% active; in the data active means binding response below about 16% or above about 210%; inactive means in between
MEKK2mut confirm: signal of MEK5 binding to mutant human MEKK2, retest; shares compounds with MEKK3 PB1 HTS; bead flow cytometry, Alexa488-MEK5 binding to MEKK2 mutant; percent response, % at 10 µM; 5,900 tested, 2% active; AID 1893; in the data active means percent response mostly above about 71%, no sharp cut-off; inactive means mostly below about 38%;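 further: higher means compound restores mutant binding toward wildtype level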
MEKK3-MEK5 inh: confirmation of inhibitors of MEK5 binding to human MEKK3 | shares compounds with MEKK3 PB1 HTS | bead flow cytometry, Alexa488-MEK5 binding to MEKK3; hits give low values | binding response (% of control), % at 10 µM | 5,900 tested, 1.8% active | AID 1894;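 active means binding response below 72% of control, or above a set upper limit, though filed actives all read lower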;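 further: 100% = DMSO only wells and 0% = binding blocked by excess unlabeled MEK5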
The depositor's hits bear a star; [ ] = dose if it differs, or a comment. Only some compounds are listed: those with a hit (about 2.9% of all), similar ones and a draw of the others.

Results for Cc1cccc(-c2cc3nc(C)cc(NCCCN(C)C)n3n2)c1 ?
Dynein transport: 0.66; MEKK3 PB1 HTS: 87; ATG4B inh: -9; MEKK2 mut-MEK5: -1; Beta2AR agonist: 4; MEKK2wt PB1 HTS: 99

Results for CCOc1cc(CNC2CCCC2)c(Cl)cc1OCC(=O)Nc1ccccc1 ?
Dynein transport: -1.2; MEKK3 PB1 HTS: 109; ATG4B inh: 0; MEKK2 mut-MEK5: 13; Beta2AR agonist: 8; MEKK2wt PB1 HTS: 140

Results for CCCCCc1ccc(OCCOCCn2c[n+](C)c3ccccc32)c(CCCCC)c1 ?
Dynein transport: -5.6; MEKK3 PB1 HTS: 79; ATG4B inh: 17; MEKK2 mut-MEK5: 23; Beta2AR agonist: 9; MEKK2wt PB1 HTS: 232*; MEKK2wt confirm: 186; MEKK2mut confirm: 52; MEKK3-MEK5 inh: 106

What do the screens show for `CSc1ccc(/C=N/N2CCN(Cc3ccc(Cl)cc3)CC2)cc1`?
Dynein transport: 0.19; MEKK3 PB1 HTS: 3.0*[inhibitor]; ATG4B inh: -18; MEKK2 mut-MEK5: -46; Beta2AR agonist: 6; MEKK2wt PB1 HTS: 4.0*[inhibitor]; MEKK2wt confirm: 105; MEKK2mut confirm: -1; MEKK3-MEK5 inh: 103

What do the screens show for `Cc1ccc2cc(/C=C3\N=C(c4ccccc4)OC3=O)c(N3CCOCC3)nc2c1`?
Dynein transport: -1.7; MEKK3 PB1 HTS: 75*[inhibitor]; ATG4B inh: -6; MEKK2 mut-MEK5: -11; MEKK2wt PB1 HTS: 28*[inhibitor]; MEKK2wt confirm: 57; MEKK2mut confirm: -22; MEKK3-MEK5 inh: 93

Results for O=C(Nc1ccc(C2=NCCN2)cc1)c1ccc(C(=O)Nc2ccc(C3=NCCN3)cc2)c([N+](=O)[O-])c1 ?
Dynein transport: -0.25; MEKK3 PB1 HTS: 63*[inhibitor]; ATG4B inh: 12; MEKK2 mut-MEK5: 32; Beta2AR agonist: 8; MEKK2wt PB1 HTS: 151*; MEKK2wt confirm: 104; MEKK2mut confirm: 6; MEKK3-MEK5 inh: 46*

Results for NC1=NC(=O)/C(=C/c2cn(CCC(=O)O)nc2-c2ccc(Cl)cc2)S1 ?
Dynein transport: 0.8; MEKK3 PB1 HTS: 108; ATG4B inh: -3; MEKK2 mut-MEK5: 0; Beta2AR agonist: -1; MEKK2wt PB1 HTS: 107

What do the screens show for `CSc1scc2c1-c1nc(SCC(=O)C(C)(C)C)ncc1CC2`?
Dynein transport: 0.4; MEKK3 PB1 HTS: 66*[inhibitor]; ATG4B inh: -6; MEKK2 mut-MEK5: -34; Beta2AR agonist: -2; MEKK2wt PB1 HTS: 68; MEKK2wt confirm: 102; MEKK2mut confirm: 1; MEKK3-MEK5 inh: 105

Results for CCCCNc1ncnc2c1nnn2Cc1ccccc1Cl ?
MEKK3 PB1 HTS: 107; ATG4B inh: 10; MEKK2 mut-MEK5: 8; Beta2AR agonist: -2; MEKK2wt PB1 HTS: 107

What do the screens show for `CCCOc1ccc(/C=N/NC(=O)c2ccc3c(c2)OCO3)c(OCCC)c1`?
MEKK3 PB1 HTS: 98; ATG4B inh: 0; MEKK2 mut-MEK5: -6; Beta2AR agonist: 16; MEKK2wt PB1 HTS: 89

Results for Clc1ccccc1-c1nc2ccccc2c2nc3ccccc3n12 ?
Dynein transport: 0.0022; MEKK3 PB1 HTS: 134*; ATG4B inh: 16; MEKK2 mut-MEK5: 0; Beta2AR agonist: -26; MEKK2wt PB1 HTS: 103; MEKK2wt confirm: 96; MEKK2mut confirm: -7; MEKK3-MEK5 inh: 95

What do the screens show for `CCOC(=O)c1c(/N=C/c2cc(OC)cc([N+](=O)[O-])c2O)sc(C)c1C`?
Dynein transport: 0.065; MEKK3 PB1 HTS: 135*; ATG4B inh: 11; MEKK2 mut-MEK5: 0; Beta2AR agonist: -5; MEKK2wt PB1 HTS: 103; MEKK2wt confirm: 104; MEKK2mut confirm: 3; MEKK3-MEK5 inh: 98

How did CCc1ccc(Nc2n[n+](-c3ccccc3)c(-c3ccc(OC)c(Br)c3)s2)cc1 do in these assays?
MEKK3 PB1 HTS: 109; ATG4B inh: 3; MEKK2 mut-MEK5: 41*; Beta2AR agonist: 2; MEKK2wt PB1 HTS: 207*; MEKK2wt confirm: 206; MEKK2mut confirm: 73*; MEKK3-MEK5 inh: 113

How did COC(=O)/C(=C\c1ccc(O)cc1)c1nc2ccccc2[nH]1 do in these assays?
Dynein transport: -3.3; MEKK3 PB1 HTS: 102; ATG4B inh: -12; MEKK2 mut-MEK5: 2; Beta2AR agonist: -2; MEKK2wt PB1 HTS: 100

What do the screens show for `Cc1ccc(NC(=O)CCn2nc(C)cc2C)cc1`?
Dynein transport: 1.7; MEKK3 PB1 HTS: 142*; ATG4B inh: -6; MEKK2 mut-MEK5: 10; Beta2AR agonist: 2; MEKK2wt PB1 HTS: 139*; MEKK2wt confirm: 101; MEKK2mut confirm: 1; MEKK3-MEK5 inh: 100

What do the screens show for `c1ccc(Nc2nc(Nc3ccccc3)nc(N3CCNCC3)n2)cc1`?
MEKK3 PB1 HTS: 111; ATG4B inh: 5; MEKK2 mut-MEK5: 12; Beta2AR agonist: 10; MEKK2wt PB1 HTS: 154*; MEKK2wt confirm: 136; MEKK2mut confirm: 20; MEKK3-MEK5 inh: 106

Results for CNC(=S)N/N=C/c1c(C)c(C(=O)c2ccc(F)cc2)n2ccccc12 ?
MEKK3 PB1 HTS: 105; ATG4B inh: -13; MEKK2 mut-MEK5: -2; Beta2AR agonist: 5; MEKK2wt PB1 HTS: 99

Results for COc1cc(C(C[N+](=O)[O-])c2c(N)n(C)c(=O)n(C)c2=O)ccc1O (stereo unspecified) ?
Dynein transport: -1.6; ATG4B inh: -2; Beta2AR agonist: 11

What do the screens show for `Cc1ccc(C)c(N2CCN(C(=O)Nc3ccc4c(c3)N(C)C(=O)CS4)CC2)c1`?
Dynein transport: -0.04; MEKK3 PB1 HTS: 104; ATG4B inh: -11; MEKK2 mut-MEK5: 1; Beta2AR agonist: 11; MEKK2wt PB1 HTS: 110

Results for CSCCC(NS(=O)(=O)c1ccccc1F)C(=O)NCc1cccnc1 (stereo unspecified) ?
ATG4B inh: 0; Beta2AR agonist: -5

How did Cc1cccc(NS(=O)(=O)c2ccc(C(=O)N3CCC3)cc2)c1C do in these assays?
ATG4B inh: 14; Beta2AR agonist: 3

What do the screens show for `COC(=O)Nc1cc([N+](=O)[O-])ccc1OC`?
Dynein transport: -0.45; MEKK3 PB1 HTS: 100; ATG4B inh: 2; MEKK2 mut-MEK5: 0; Beta2AR agonist: -2; MEKK2wt PB1 HTS: 105
